# Compounds with a hit are over-represented: about 2.9% of the library has one in this group of screens.
# GSIS activator – GLuc luminescence reporter in INS-1E cells, primary screen for activators of glucose-dependent secretion of insulin | INS-1E GLuc reporter insulin secretion, 2-3 h | activation, % at 16.6 µM | hit rate 0.61% among 370,000 | AID 743287;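 active means lowest replicate activation of at least 40%, so every replicate reaches that level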;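 further: 0% = median of neutral control wells and 100% = median of IBMX positive control wells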
# Env fusion inh – blocks HIV Env-driven cell-cell fusion | inhibition, % at 12.3 µM | hit rate 1.1% among 360,000 | AID 651610 | HeLa-JRFL Env/CEM21 cell fusion, luciferase;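 active means mean replicate inhibition score of at least 50 and every replicate individually at or above 50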;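 further: 0% = plate neutral controls and 100% = maraviroc near 300 nM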
# Cneo AK release – causes C. neoformans cell lysis. adenylate kinase release luminescence, 4 h; normalised: neutral wells 0, clomiphene wells 100. hit rate 0.2% among 360,000. lysis activity, % at 15 µM;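 active means mean lysis activity across replicates of at least 80%, whatever share of replicates individually reach that level; inactive means mean lysis activity below 80%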
#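 Material: C. neoformans cells; Schedule: 4 h static compound exposure, 37 °C, read 1 h post-reagent; Measured by: adenylate kinase release luminescence; Read-out: signal increase indicating cell lysis; Controls: Clomiphene as positive lysis control.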
# PAX8 inh HTS – lowers PAX8-driven luciferase in RMG-I cells. RMG-I TPO-luciferase reporter, SteadyGlo, 24 h. hit rate 1.2% among 360,000. inhibition, % at 12.6 µM;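 active means mean replicate inhibition at least 60% with every replicate also reaching 60%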;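 further: luciferase light reporting Pax8 driven TPO promoter activity; plate controls were median of neutral control wells for no effect and mitoxantrone controls for full effect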
# CDK5 inh – inhibitors of human CDK5/p35 kinase; Q00535+Q15078; hit rate 0.01% among 330,000; inhibition, % at 10 µM; Recombinant CDK5/p35, ADP-Glo luminescence, 60 min;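 active means highest replicate inhibition of at least 50% and at least 75% of replicates reaching 50%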;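 further: plate controls were DMSO neutral control for no effect and GW8510 at 10 µM for full effect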
# dFosB activator – enhances mouse delta FosB homodimer DNA binding. activation, % at 25 µM. hit rate 0.99% among 340,000. purified delta FosB, TAMRA-CDK5 oligo fluorescence polarization; percent of positive-control signal above neutral wells;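 active means mean activation above about 17%, with every replicate also reaching it, limit read from the data, passing the limit was not always enough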
# Target sequence (P13346 whole entry, looked up): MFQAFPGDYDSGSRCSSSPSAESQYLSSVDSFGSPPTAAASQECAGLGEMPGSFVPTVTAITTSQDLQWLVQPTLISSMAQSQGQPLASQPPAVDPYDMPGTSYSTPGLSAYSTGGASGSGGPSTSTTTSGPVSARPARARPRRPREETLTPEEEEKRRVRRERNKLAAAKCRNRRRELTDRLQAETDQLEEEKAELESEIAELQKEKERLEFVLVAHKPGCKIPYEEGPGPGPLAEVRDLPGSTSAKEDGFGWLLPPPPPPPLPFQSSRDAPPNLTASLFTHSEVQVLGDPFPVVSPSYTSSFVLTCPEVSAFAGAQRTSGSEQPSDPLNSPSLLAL
# Active calls of the source: *; i = inactive; ? = inconclusive; nt = not tested or not shown; [ ] = another dose, or the depositor's remark.
SMILES,GSIS activator,Env fusion inh,Cneo AK release,PAX8 inh HTS,CDK5 inh,dFosB activator
CCn1c(O)c(C=NCc2ccccc2)c(=O)[nH]c1=S,35,9,nt,3,0,0
O=C(Cc1ccncc1)N1CCCCN2[C@H](C1)[C@H](c1ccc(C#CC3(O)CCCC3)cc1)[C@@H]2CO,11,nt,-4,-10,nt,nt
CC(C)c1oc(=O)cc2c1[C@@H](O)[C@H]1OC(=O)[C@@]3(C)CC[C@@H](O)[C@@]2(C)C13 (stereo partly drawn),nt,i,7,37,1,-2
CN1CCN(c2ccc(N)cc2Cl)CC1,-9,0,nt,9,2,33*
C[C@]1(O)CC[C@H]2[C@@H]3CCC4=CC(=O)CC[C@]4(C)[C@@]3(F)[C@@H](O)C[C@@]21C,80*,nt,-2,nt,1,-7
O=C(N/N=C/c1c(O)n(Cc2ccc(F)cc2)c(=O)[nH]c1=O)c1ccccc1,-9,-2,1,-4,-13,4
CC(C)c1oc(=O)cc2c1[C@@H](O)[C@H]1OC(=O)[C@@]3(C)C[C@@H](O)[C@@H](O)[C@@]2(C)C13 (stereo partly drawn),-15,-257,2,86*,-1,-5
COc1ccc(OC)c(CC(=O)O)c1,nt,-2,-1,nt,1,5
C[n+]1c2ccccc2nc2ccc(NCCO)cc21,3,57*,2,-38,5,-264
COC(=O)C1=C(c2ccc(-c3ccccc3)c(F)c2)C[C@@H]2CC[C@H]1N2C(=O)NCCOc1ccccc1,nt,-19,0,26,-1,-1
COC(=O)[C@@H]1[C@@H](CO)[C@@H]2Cn3c(ccc(-c4ccc(F)cc4)c3=O)[C@H]1N2Cc1ccccc1,-7,nt,1,-15,nt,nt
O=C(c1ccccc1)C(CN1CCCC1)c1ccccc1 (stereo not drawn),-20,-43,nt,100*,1,-2
COC(=O)[C@@H]1[C@@H](CO)[C@@H]2Cn3c(ccc(/C=C/c4ccccc4)c3=O)[C@H]1N2C(=O)C1CC1,-9,nt,31,nt,nt,nt
CC(C)NC(=O)N1[C@@H]2c3ccc(-c4cccc(C(=O)N(C)C)c4)c(=O)n3C[C@H]1[C@H](CO)[C@H]2C(=O)O,18,-6[16.7 µM],43,nt,nt,nt
COC(=O)[C@H]1[C@H](CO)[C@H]2Cn3c(ccc(C4=CCCC4)c3=O)[C@@H]1N2C(=O)C1CCCCC1,3,-6[16.7 µM],nt,-11,nt,nt
CNc1cc(Cl)c2nonc2c1[N+](=O)[O-],51*,i,nt,?,-2,-1
O=C(Cc1ccccc1)N1CCCCN2[C@H](CO)[C@@H](c3ccc(C#Cc4ccccc4)cc3)[C@H]2C1,-8,nt,46,-3,nt,nt
CN1CCN(c2ccc(Cl)cc2N)CC1,7,11,nt,-10,-3,-3
Oc1ccccc1-[n+]1c(-c2ccccc2)cc(-c2ccccc2)cc1-c1ccccc1,-60,-33,1,78*,-1,-3
NC(=O)c1cn(C2OC(CO)C(O)C2O)c2ncnc(N)c12 (stereo not drawn),2,89*,0,96*,42,-4
COc1cc(C2c3cc4c(c(O)c3CC3COC(=O)C32)OCO4)cc(OC)c1OC (stereo not drawn),-1,8,nt,88*,-1,-1
O=C(Cc1ccncc1)N1CCCCN2[C@H](CO)[C@H](c3ccc(C#Cc4ccccc4F)cc3)[C@H]2C1,17,nt,7,-7,nt,nt
Brc1ccc2c(c1)-n1nncc1CNC2,13,35,nt,-27,nt,nt
Cc1ccc(N2C(=O)NC(=O)C(CCc3ccccn3)(Cc3ccc(F)cc3)C2=O)cc1 (stereo not drawn),-8,58*,nt,5,-2,-2
Nc1ccccc1-[n+]1c(-c2ccccc2)cc(-c2ccccc2)cc1-c1ccccc1,-66,-17,-9,?,2,-11
CNC(=O)Nc1ccc(C(=O)N/N=C\C23CC[C@@H](O)CC2(O)CC[C@@H]2[C@@H]3CCC3(C)C(C4=CC(=O)OC4)CCC23O)cc1 (stereo partly drawn),11,-21,1,1,0,-4
CSCCC(c1nnnn1Cc1ccccc1)N1CCC(n2c(=O)[nH]c3ccccc32)CC1 (stereo not drawn),-49,46,0,97*,nt,nt

# Screening results (PubChem BioAssay)
